An excerpt weighted towards active compounds, which were near 1.9% of everything screened.
FGF22 binding = binders of human FGF22 protein, primary screen, FGF22 synaptogenesis inhibitor project, biophysical, thermal shift, single point. Fibroblast growth factor 22 (Homo sapiens), Q9HCT0. recombinant FGF22 thermal shift, SYPRO orange fluorescence; percent of sucrose octasulfate shift, DMSO zero. activity (Tm shift, normalised), % at 9.99 µM. hit rate 1.5% among 340,000. AID 651658, 2012;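 active = mean Tm shift, scaled 0 neutral to 100 positive control, at about 1.3% or above, every replicate too, limit read from the data; inconclusive = no clear call, values can overlap the other calls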
Target sequence (Q9HCT0 whole entry, looked up): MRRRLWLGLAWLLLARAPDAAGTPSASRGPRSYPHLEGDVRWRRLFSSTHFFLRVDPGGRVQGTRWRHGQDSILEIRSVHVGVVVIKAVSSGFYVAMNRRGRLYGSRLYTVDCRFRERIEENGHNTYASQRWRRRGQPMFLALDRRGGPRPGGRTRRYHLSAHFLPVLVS
Efflux pump inh = inhibitors of Candida efflux pumps in yeast, primary screen, S. cerevisiae, Nile Red, multiplex; hit rate 0.44% among 330,000; S. cerevisiae Candida pump triplex; inhibition, % at 10 µM;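 active = plate passing quality check with inhibition over a set limit, or well fluorescence over plate mean plus 4 SD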;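 also: Nile Red retained in pooled yeast measured as flow cytometry median fluorescence; higher means more Nile Red kept so more efflux inhibition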
ASAP1 inh = inhibitors of human ASAP1 ArfGAP activity, primary screen, biochemical, fluorescence polarization; Arf-GAP with SH3 domain, ANK repeat and PH domain-containing protein 1 (Homo sapiens), …; ASAP1-stimulated ARF1 GTP hydrolysis, GDP FP detection; inhibition, % at 16.5 µM; hit rate 0.19% among 360,000; AID 624377, 2012; in the data active = inhibition above about 25%
ARFGAP1 inh = inhibitors of rat ARFGAP1 GAP activity, primary screen, biochemical, fluorescence polarization, GDP tracer; ADP-ribosylation factor GTPase-activating protein 1 (Rattus norvegicus), Q62848; Arfgap1-stimulated ARF1 GTP hydrolysis, GDP FP detection; inhibition, % at 16.5 µM; hit rate 0.26% among 360,000; AID 651572, 2012;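 active = inhibition above a per-plate limit, mean inhibition of low control wells plus 3 SD, cut at about 25% in these data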
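Replicates: Single well per compound | Assay system: Truncated rat Arfgap1 GAP domain | Control set: No-Arfgap1 wells (100%) versus DMSO full-reaction wells (0%) | Times: Enzyme reaction 120 min at 25 °C after 20 min preincubation | Reagent: Human ARF1(Δ1-17)-GTP substrate | Measured by: Tracer-displacement fluorescence polarization with EDTA stop, 620/688 nm | Measure: Percent inhibition of Arfgap1-stimulated GTP hydrolysis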
Rtt109 Vps75 = inhibitors of C. albicans Rtt109/Vps75 HAT, primary screen, biochemical, ThioGlo CoA-SH fluorescence, plate reader. inhibition, % at 34.9 µM. purified Rtt109/Vps75, 4 h. Histone acetyltransferase RTT109 (Candida albicans (strain SC5314 / ATCC MYA-2876)), …. hit rate 0.16% among 330,000;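 active = inhibition of at least 50% in every replicate; inconclusive = best replicate reaches 50% inhibition but some replicates fall short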
Target sequence (Q5AAJ8 whole entry, looked up): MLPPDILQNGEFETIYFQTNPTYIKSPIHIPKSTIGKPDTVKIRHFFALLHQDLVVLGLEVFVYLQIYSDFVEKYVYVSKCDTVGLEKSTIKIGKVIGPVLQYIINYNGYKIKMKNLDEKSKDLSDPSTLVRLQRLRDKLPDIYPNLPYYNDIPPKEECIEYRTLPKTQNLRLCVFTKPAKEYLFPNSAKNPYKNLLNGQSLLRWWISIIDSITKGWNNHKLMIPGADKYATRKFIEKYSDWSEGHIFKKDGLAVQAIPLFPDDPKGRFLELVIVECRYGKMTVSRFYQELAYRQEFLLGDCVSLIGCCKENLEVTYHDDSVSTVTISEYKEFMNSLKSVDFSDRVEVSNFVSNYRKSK
Each line names hits and unclear results; the compound was inactive in the other large screens; ! = not confirmed by another sample.

CN(C)/C=C(\C=O)c1ncc(C(F)(F)F)cc1Cl	FGF22 binding 43.0
Cc1ccc(CN(C)C(=O)CN2C(=O)NC3(CCCC3)C2=O)o1	none
CCCCNc1ncnc2c1cnn2Cc1ccc(Cl)cc1	none
NC(=O)CCC(=O)N1CCCC(C(=O)c2ccc3c4c(cccc24)CC3)C1 (configuration not stated)	FGF22 binding 43.1 (no result: Rtt109 Vps75)
CCCn1nnnc1SCC(=O)NCc1ccc(OC)cc1	none (no result: FGF22 binding)
CCC(C)c1ccccc1NC(=O)COc1ccc(-n2cnnn2)cc1 (configuration not stated)	none
Cc1ccc(NC(=O)/C=C/c2cccc(C(F)(F)F)c2)cc1	FGF22 binding 18
CC(=O)c1ccc(S(=O)(=O)Nc2ccc(-c3ccc4nnc(C)n4n3)cc2)cc1	none
C1CC2CN(c3nc4nonc4nc3N3CCSCC3)CCN2C1 (configuration not stated)	FGF22 binding 44
CCOc1cc(C(=O)OC(C)C(=O)Nc2ncc(Cl)cc2Cl)ccc1OCC(=O)N1CCOCC1 (configuration not stated)	FGF22 binding 44 (no result: Rtt109 Vps75)
Nc1nc(N)c2c(n1)CN(Cc1ccc(Cl)cc1)C2	FGF22 binding 43 (no result: Efflux pump inh, Rtt109 Vps75)
CC(/C=C1\SC(=S)N(C(C(=O)O)c2ccccc2)C1=O)=C\c1ccccc1 (configuration not stated)	Rtt109 Vps75 66
CC(O)CNc1nc2sc3c(c2c(=O)n1CCc1ccccc1)CCCCC3 (configuration not stated)	FGF22 binding 44 (no result: Rtt109 Vps75)
CCOC(=O)C(NC(C)=O)(OCc1ccc(F)cc1)C(F)(F)F (configuration not stated)	none (no result: FGF22 binding)
O=C(Cn1nnc(-c2ccccc2)n1)NCc1cccs1	none (no result: FGF22 binding, Rtt109 Vps75)
CCCCC1(C)OC(=O)C(=Cc2ccc(-c3ccc(Cl)c(C(=O)O)c3)o2)C(=O)O1 (configuration not stated)	FGF22 binding 3.8
Cn1cccc1/C=C1/SC(=O)N(CC(=O)N2CCCC2)C1=O	FGF22 binding 43
O=C(C[C@@H]1C=C[C@@H](NC(=O)C2CCC2)[C@@H](CO)O1)NC1CCCCC1	none (no result: Efflux pump inh, ASAP1 inh, ARFGAP1 inh, Rtt109 Vps75)
O=C(O)c1cc(-c2ccc3c(c2)OCCO3)n[nH]1	FGF22 binding 43
CCCCCc1ccc(OCCOCCn2c[n+](C)c3ccccc32)c(CCCCC)c1	Rtt109 Vps75 80.5 (no result: FGF22 binding, Efflux pump inh, ASAP1 inh, ARFGAP1 inh)
O=[N+]([O-])c1ccc(Sc2cccc[n+]2[O-])c2nonc12	Rtt109 Vps75 123 (no result: Efflux pump inh)
O=C1NC(=S)N(C(=O)c2ccc(F)cc2)/C1=C/c1ccccc1	none
COc1ccn(C2CCCCO2)c(=O)n1 (configuration not stated)	FGF22 binding 43 (no result: Efflux pump inh)
Clc1ccc(-c2nnc(-c3ccccc3)c(-c3ccccc3)n2)cc1	none
O=C(NNC(=O)C1CC1)c1cc2cc3ccccc3nc2s1	FGF22 binding 43.3
C[C@H]1CN([C@@H](C)CO)C(=O)CCCn2cc(nn2)CO[C@@H]1CN(C)C(=O)C1CC1	none (no result: Efflux pump inh, Rtt109 Vps75)
C=CCNc1nc(Cl)nc(Nc2ccc(OC)cc2OC)n1	FGF22 binding 43
CC1=CC2=NC(=O)/C(=C/c3cccs3)C(=N)N2O1	none
Cc1ccc(C(=O)Oc2ccc(C(=O)COC(=O)C3CC(=O)N(Cc4ccco4)C3)cc2)cc1 (configuration not stated)	none (no result: FGF22 binding, ASAP1 inh, ARFGAP1 inh)
CCCn1c(C)cc(C(=O)COc2ncnc3sccc23)c1C	none
COc1ccc(/C=N/NC(=O)c2cccc(NC(=O)c3ccccc3Cl)c2)cc1OC	FGF22 binding 43
CCOC(=O)C1=C(C)N(C)C(=S)NC1c1ccc(Cl)cc1 (configuration not stated)	none
Cc1cccc(NC(=O)CSc2nc3nc4c(cc3c(=O)n2-c2ccccc2)CCCC4)c1	none (no result: FGF22 binding)
O=C(Nc1ccncc1)c1ccc(-c2ccccc2)cc1	FGF22 binding 45
O=C(Cc1cccnc1)N1CC(=O)N2[C@@H](CO)[C@H](c3ccc(C4=CCCCC4)cc3)[C@@H]2C1	none (no result: Efflux pump inh, ASAP1 inh, ARFGAP1 inh, Rtt109 Vps75)
CC(C)CNC(=S)N1CCN(c2nc3ccccc3s2)CC1	none
CN(C(=O)c1ccc(N2CCCCC2)c([N+](=O)[O-])c1)C1(C)CCS(=O)(=O)C1 (configuration not stated)	Rtt109 Vps75 53
C[C@H](NC(=O)C[C@@H]1C[C@@H]2c3cc(N(C)C)ccc3O[C@@H]2[C@H](CO)O1)c1ccccc1	none (no result: Efflux pump inh, ASAP1 inh, ARFGAP1 inh, Rtt109 Vps75)
O=C(Oc1c(Br)cc([N+](=O)[O-])cc1Br)c1cccnc1	FGF22 binding 43.6
CCNc1nc(Cl)nc(NNC(=O)C(C)Oc2ccccc2)n1 (configuration not stated)	none (no result: FGF22 binding)
